Source: ChEMBL document CHEMBL3351467, “Ligand-free Pd-catalyzed C-N cross-coupling/cyclization strategy: an unprecedented access to 1-thienyl pyrroloquinoxalines for the new approach towards apoptosis” (Eur J Med Chem, 2014)
The source made the active and inactive calls. The rule behind the calls is not given here.

Key:
[1] = species on record: Danio rerio; assay: Hepatotoxicity in Zebrafish embryo at 1 to 10 uM incubated at 28 degC until 7 days post fertilization; assay type: organism-based; conditions: in vivo, 168 h
Procedure, shortened: (§1)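 Larvae at 4 dpf exposed in 24-well plates, 6 per well in 0.1% DMSO, to final 1, 3, 10 and 30 concentrations, incubated at 28 °C until 7 dpf. Washed in E3 and anaesthetised with tricaine. Images scored for liver size, liver degeneration and yolk sac retention as percentages. Amiodarone served as positive control.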

[2] = species on record: Danio rerio; assay: Toxicity in Zebrafish embryo assessed as induction of changes in brain region at 1 uM; assay type: organism-based; conditions: in vivo
Procedure, shortened: (§2)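 Embryos at 1 dpf dechorionated with 0.5 mg/ml pronase E and washed in E3. Exposed 6 per well to compound serially diluted in E3 with a final 0.1% DMSO, at 28.5 °C until 5 dpf. Embryos then washed, anaesthetised with 0.008% tricaine and scored blind for body shape, somites, notochord, tail, intestine, fins, brain, jaws, heart, liver and swim bladder. Phenobarbital (3 mM) served as positive control.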

[3] = Therapeutic index, ratio of NOAEL in Zebrafish embryos to apoptotic EC50 in Zebrafish embryos; assay type: organism-based, Danio rerio; conditions: read-out: TI
[4] = species on record: Danio rerio; assay: Toxicity in Zebrafish embryo assessed as induction of changes in upper jaw region at 1 uM; assay type: organism-based; conditions: in vivo; procedure, shortened: as §2
[5] = species on record: Danio rerio; assay: Toxicity in Zebrafish embryo at 1 to 30 uM; assay type: organism-based; conditions: in vivo; procedure, shortened: as §2
[6] = species on record: Danio rerio; assay: Induction of apoptosis in Zebrafish embryo at 1 uM incubated for 24 to 48 hrs by acridine orange based fluorescence microscopy; assay type: functional, organism-based
Procedure, shortened: (§3)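 Embryos dechorionated by hand at 24 hpf, 6 per well in two sets, in 0.1% DMSO. Compound added from serially diluted working stocks, kept at 28 °C for 24 h and 48 h. Washed three times in E3, stained 30 min with acridine orange ([…]) in E3, rinsed twice, then examined for apoptosis.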

[7] = species on record: Danio rerio; assay: Toxicity in Zebrafish embryo assessed as induction of changes in fins region at 1 uM; assay type: organism-based; conditions: in vivo; procedure, shortened: as §2
[8] = species on record: Danio rerio; assay: Teratogenicity in Zebrafish embryo at 1 to 30 uM incubated at 28.5 degC until 5 days post fertilization; assay type: ADME, organism-based; conditions: in vivo, 120 h; procedure, shortened: as §2
[9] = species on record: Danio rerio; assay: Induction of apoptosis in Zebrafish embryo at 3 to 30 uM incubated for 24 to 48 hrs by acridine orange based fluorescence microscopy; assay type: functional, organism-based; procedure, shortened: as §3
[10] = species on record: Danio rerio; assay: Toxicity in Zebrafish embryo assessed as induction of changes in notochords at 1 uM; assay type: organism-based, Notochord; conditions: in vivo; procedure, shortened: as §2
[11] = species on record: Danio rerio; assay: Toxicity in Zebrafish embryo assessed as induction of changes in liver region at 1 uM; assay type: organism-based; conditions: in vivo; procedure, shortened: as §2
[12] = species on record: Danio rerio; assay: Toxicity in Zebrafish embryo assessed as induction of changes in swim bladder region at 1 uM; assay type: organism-based; conditions: in vivo; procedure, shortened: as §2
[13] = species on record: Danio rerio; assay: Toxicity in Zebrafish embryo assessed as induction of changes in somites at 1 uM; assay type: organism-based; conditions: in vivo; procedure, shortened: as §2
[14] = molecular target: 3',5'-cyclic-AMP phosphodiesterase 4B (Homo sapiens) (UniProt Q07343); assay: Inhibition of recombinant His-tagged PDE4B1 (unknown origin) expressed in Sf9 cells at 30 uM pre-incubated for 15 mins before cAMP substrate addition by luminescence assay
Procedure, shortened: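 PDE4B1 purified in house (10 ng) pre-incubated 15 min with compound or DMSO vehicle. cAMP substrate ([…]) added for 1 h, then reaction stopped and detection reagent applied 10 min in the dark. Luminescence (RLU) read. % inhibition = (RLU vehicle − RLU inhibitor)/RLU vehicle × 100.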

[15] = species on record: Danio rerio; assay: Toxicity in Zebrafish embryo assessed as induction of changes in lower jaw region at 1 uM; assay type: organism-based; conditions: in vivo; procedure, shortened: as §2
[16] = species on record: Danio rerio; assay: Induction of apoptosis in Zebrafish embryo incubated for 24 to 48 hrs by acridine orange based fluorescence microscopy; assay type: functional, organism-based; procedure, shortened: as §3
[17] = species on record: Danio rerio; assay: Toxicity in Zebrafish embryo assessed as induction of changes in heart region at 1 uM; assay type: organism-based; conditions: in vivo; procedure, shortened: as §2
[18] = species on record: Danio rerio; assay: Toxicity in Zebrafish embryo assessed as induction of changes in tail region at 1 uM; assay type: organism-based; conditions: in vivo; procedure, shortened: as §2
[19] = species on record: Danio rerio; assay: Toxicity in Zebrafish embryo assessed as induction of changes in intestine region at 1 uM; assay type: organism-based; conditions: in vivo; procedure, shortened: as §2
[20] = species on record: Danio rerio; assay: Hepatotoxicity in Zebrafish embryo at 30 uM incubated at 28 degC until 7 days post fertilization; assay type: organism-based; conditions: in vivo, 168 h; procedure, shortened: as §1
[21] = species on record: Danio rerio; assay: Hepatotoxicity in Zebrafish embryo at 28 degC until 7 days post fertilization; assay type: organism-based; conditions: in vivo, 168 h; procedure, shortened: as §1
[22] = species on record: Danio rerio; assay: Teratogenicity in Zebrafish embryo incubated at 28.5 degC until 5 days post fertilization; assay type: ADME, organism-based; conditions: in vivo, 120 h; procedure, shortened: as §2
[23] = species on record: Danio rerio; assay: Toxicity in Zebrafish embryo assessed as induction of changes in body shape at 1 uM; assay type: organism-based; conditions: in vivo; procedure, shortened: as §2
[24] = species on record: Danio rerio; assay: Hepatotoxicity in Zebrafish embryo at 3 uM incubated at 28 degC until 7 days post fertilization; assay type: organism-based; conditions: in vivo, 168 h; procedure, shortened: as §1
[25] = species on record: Danio rerio; assay: Teratogenicity in Zebrafish embryo at 10 to 30 uM incubated at 28.5 degC until 5 days post fertilization; assay type: ADME, organism-based; conditions: in vivo, 120 h; procedure, shortened: as §2
[26] = species on record: Danio rerio; assay: Induction of apoptosis in Zebrafish embryo up to 3 uM incubated for 24 to 48 hrs by acridine orange based fluorescence microscopy; assay type: functional, organism-based; procedure, shortened: as §3
[27] = species on record: Danio rerio; assay: Hepatotoxicity in Zebrafish embryo assessed as induction of embryo mortality at 10 to 30 uM incubated at 28 degC until 7 days post fertilization; assay type: organism-based; conditions: in vivo, 168 h
Procedure, shortened: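 Zebrafish embryos at 4 dpf, six per well in 0.1% DMSO, exposed to final compound concentrations of 1, 3, 10 and 30 at 28 °C until 7 dpf. Embryos then washed in E3 medium, anaesthetised with tricaine and imaged; liver size, liver degeneration and yolk sac retention quantified as percentages. Amiodarone served as positive control; evaluation blinded.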

[28] = species on record: Danio rerio; assay: Teratogenicity in Zebrafish embryo assessed as live embryo level at 1 uM incubated at 28.5 degC until 5 days post fertilization; assay type: ADME, organism-based; conditions: in vivo, 120 h; procedure, shortened: as §2
[29] = Teratogenicity in Zebrafish embryo assessed as live embryo level at 3 uM incubated at 28.5 degC until 5 days post fertilization; assay type: ADME, organism-based, Danio rerio; conditions: zebrafish embryos, read-out: Activity
Procedure, shortened: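 Zebrafish embryos collected at 1 dpf, staged, dechorionated with 0.5 mg/ml pronase E and washed in E3 medium. Compound serially diluted in E3 with 0.1% DMSO final. Six embryos per well, exposed at 28.5 °C until 5 dpf, then washed, anaesthetised with 0.008% tricaine and scored for morphology (body shape, somites, notochord, tail, intestine, fins, brain, jaws, heart, liver, swim bladder). Blinded; phenobarbital 3 mM positive control.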

[30] = species on record: Danio rerio; assay: Teratogenicity in Zebrafish embryo assessed as induction of morphological deformities at swim bladder at 1 uM incubated at 28.5 degC until 5 days post fertilization; assay type: toxicity, organism-based; conditions: in vivo, 120 h; procedure, shortened: as §2
[31] = species on record: Danio rerio; assay: Hepatotoxicity in Zebrafish embryo at 1 uM incubated at 28 degC until 7 days post fertilization; assay type: organism-based; conditions: in vivo, 168 h; procedure, shortened: as §1
[32] = species on record: Danio rerio; assay: Teratogenicity in Zebrafish embryo assessed as induction of morphological deformities at 3 uM incubated at 28.5 degC until 5 days post fertilization; assay type: organism-based; conditions: in vivo, 120 h; procedure, shortened: as §2
[33] = species on record: Danio rerio; assay: Induction of cell death in Zebrafish embryo at 10 to 30 uM incubated for 24 to 48 hrs by acridine orange based fluorescence microscopy; assay type: functional, organism-based; procedure, shortened: as §3
[34] = species on record: Danio rerio; assay: Teratogenicity in Zebrafish embryo assessed as induction of morphological deformities at lower jaw at 1 uM incubated at 28.5 degC until 5 days post fertilization; assay type: organism-based; conditions: in vivo, 120 h; procedure, shortened: as §2

Sequence of 3',5'-cyclic-AMP phosphodiesterase 4B (Homo sapiens) (Q07343 whole entry): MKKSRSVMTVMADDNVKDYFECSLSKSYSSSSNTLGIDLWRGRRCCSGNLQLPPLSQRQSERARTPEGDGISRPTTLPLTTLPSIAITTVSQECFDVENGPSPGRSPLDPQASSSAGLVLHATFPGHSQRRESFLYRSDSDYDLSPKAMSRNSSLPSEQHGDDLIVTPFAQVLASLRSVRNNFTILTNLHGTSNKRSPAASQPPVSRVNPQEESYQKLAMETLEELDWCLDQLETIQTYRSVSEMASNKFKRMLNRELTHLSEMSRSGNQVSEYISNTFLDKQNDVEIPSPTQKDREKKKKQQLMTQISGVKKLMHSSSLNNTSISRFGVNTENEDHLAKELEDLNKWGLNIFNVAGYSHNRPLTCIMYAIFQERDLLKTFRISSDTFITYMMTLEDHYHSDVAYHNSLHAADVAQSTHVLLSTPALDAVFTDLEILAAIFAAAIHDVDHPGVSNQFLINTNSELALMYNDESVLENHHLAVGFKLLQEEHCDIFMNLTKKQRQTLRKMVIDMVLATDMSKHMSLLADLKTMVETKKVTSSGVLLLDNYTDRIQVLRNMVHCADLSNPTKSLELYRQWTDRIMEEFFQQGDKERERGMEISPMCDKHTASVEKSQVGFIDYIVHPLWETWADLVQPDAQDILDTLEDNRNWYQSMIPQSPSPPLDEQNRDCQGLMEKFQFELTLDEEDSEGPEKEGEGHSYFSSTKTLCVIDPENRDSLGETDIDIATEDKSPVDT

SMILES | Activity [2] | selectivity ratio [3] | Activity [4] | MTC [5] [µM] | NOAEL [5] [µM] | Activity [7] | Activity [10] | Activity [11] | Activity [12] | Activity [13] | inhibition [14] [%] | Activity [15] | EC50 [16] [µM] | Activity [17] | Activity [18] | Activity [19] | NOAEL [22] [µM] | Activity [23] | other results
CCOC(=O)c1c(-c2ccccc2)csc1-n1c(-c2ccc(C)cc2)cc2nc3ccccc3nc21 | Non-toxic | 1.64 | Non-toxic | 1 | 3 | Non-toxic | Non-toxic | Non-toxic | Non-toxic | Non-toxic | 78 | Toxic | 1.83 | Non-toxic | Non-toxic | Non-toxic | 3 | Non-toxic | Activity [1]: Non-toxic; Activity [6]: inactive; Activity [8]: Non-toxic; Activity [9]: Active; Activity [20]: Toxic; NOAEL [21]: 10 µM
CCOC(=O)c1c(-n2c(-c3ccccc3)cc3nccnc32)sc2c1CCC2 | Non-toxic | 0.577 | Non-toxic | 1 | < 1 | Non-toxic | Non-toxic | Toxic | Toxic | Toxic | 62 | Toxic | 1.73 | Non-toxic | Non-toxic | Non-toxic | 1 | Non-toxic | Activity [24]: Toxic; Activity [25]: Toxic; Activity [26]: Active; LD [5]: 10 µM; Activity [27]: Toxic; Activity [28]: Non-toxic; survival at 120 h, 3 µM [29]: 50%; Activity [30]: Toxic; Activity [31]: Non-toxic; Activity [32]: Toxic; Activity [33]: Active; Activity [34]: Toxic
